{"data": "Published values from different studies", "target": "Inhibitor of nuclear factor kappa-B kinase subunit alpha (CHUK, Homo sapiens, UniProt O15111)", "One construct used (O15111 1-745)": "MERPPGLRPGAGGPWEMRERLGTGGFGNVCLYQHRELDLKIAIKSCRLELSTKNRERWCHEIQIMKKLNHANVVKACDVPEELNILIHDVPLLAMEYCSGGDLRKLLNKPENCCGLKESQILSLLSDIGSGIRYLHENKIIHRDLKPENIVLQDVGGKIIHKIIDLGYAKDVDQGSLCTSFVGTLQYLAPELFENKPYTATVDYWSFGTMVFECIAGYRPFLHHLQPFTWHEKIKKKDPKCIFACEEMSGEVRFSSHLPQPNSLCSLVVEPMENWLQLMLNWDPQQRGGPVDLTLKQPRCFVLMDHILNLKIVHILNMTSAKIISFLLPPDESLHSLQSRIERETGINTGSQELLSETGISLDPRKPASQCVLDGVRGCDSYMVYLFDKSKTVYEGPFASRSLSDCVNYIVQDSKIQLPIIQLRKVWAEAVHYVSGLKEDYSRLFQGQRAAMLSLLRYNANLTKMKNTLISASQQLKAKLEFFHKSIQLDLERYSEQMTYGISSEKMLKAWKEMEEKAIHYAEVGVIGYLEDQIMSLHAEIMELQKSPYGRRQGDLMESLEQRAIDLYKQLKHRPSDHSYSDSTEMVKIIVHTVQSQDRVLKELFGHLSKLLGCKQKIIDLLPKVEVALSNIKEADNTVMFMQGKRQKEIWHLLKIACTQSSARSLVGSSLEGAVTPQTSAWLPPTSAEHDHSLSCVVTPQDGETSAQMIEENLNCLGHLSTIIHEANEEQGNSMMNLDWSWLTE", "note": "Each line is one published result; the experiments were not run side by side."}
{"SMILES": "CCC(=O)N[C@@H]1CC[C@H](C(=O)N(C)c2ccc(-c3nc4ccccc4o3)cc2)C1", "effect on": "cell-free assay", "method": "competition with immobilised ligand", "concentration": "1 µM", "measurement": "remaining binding", "result": "100%"}
{"SMILES": "O=C1NC(=O)c2cc(Nc3ccc(F)cc3)c(Nc3ccc(F)cc3)cc21", "effect on": "cell-free assay", "mode": "inhibitor", "concentration": "0.5 µM", "measurement": "remaining signal", "result": "99.2%"}
{"SMILES": "CCN(CC)CCNC(=O)c1c(C)[nH]c(/C=C2\\C(=O)Nc3ccc(F)cc32)c1C", "effect on": "enzyme activity", "mode": "inhibitor", "concentration": "0.3 µM", "measurement": "inhibition", "result": "-1%"}
{"SMILES": "CN([C@@H]1CCc2c(CC(=O)O)c3cc(S(C)(=O)=O)ccc3n2C1)S(=O)(=O)c1ccc(F)cc1", "effect on": "cell-free assay", "method": "competition with immobilised ligand", "concentration": "1 µM", "measurement": "remaining binding", "result": "100%"}
{"SMILES": "CCCOc1ccc(OC)c(F)c1C(=O)c1ccc(C(=O)N[C@@H]2CNC[C@H]2NC(=O)c2ccc3[nH]ncc3c2)cc1", "effect on": "enzyme activity", "mode": "inhibitor", "concentration": "10 µM", "measurement": "remaining activity", "result": "83%"}
{"SMILES": "CC(=O)C1=C(C)N(c2cccc(C(F)(F)F)c2)C(=O)N[C@@H]1c1ccc(C#N)nc1", "effect on": "cell-free assay", "method": "competition with immobilised ligand", "concentration": "1 µM", "measurement": "remaining binding", "result": "100%"}
{"SMILES": "Cc1ccc(C(=O)Nc2ccc(CN3CCN(C)CC3)c(C(F)(F)F)c2)cc1C#Cc1cnc2cccnn12", "effect on": "enzyme activity", "mode": "inhibitor", "concentration": "23.5 nM", "measurement": "remaining activity", "result": "19%"}
{"SMILES": "N#CCCc1ccc2c(c1)-c1[nH]c3ccc([N+](=O)[O-])cc3c1CC(=O)N2", "effect on": "cell-free assay", "concentration": "0.5 µM", "measurement": "remaining signal", "result": "105%"}
{"SMILES": "Cc1cc(NC(=O)c2cccc3cc(-c4cccc5[nH]nc(N)c45)ccc23)ccc1F", "effect on": "enzyme activity", "mode": "inhibitor", "concentration": "0.1 µM", "measurement": "activity vs control", "result": "127%"}
{"SMILES": "CC(C)(C)c1nc(-c2cccc(NS(=O)(=O)c3c(F)cccc3F)c2F)c(-c2ccnc(N)n2)s1", "effect on": "enzyme activity", "mode": "inhibitor", "method": "radiometric", "concentration": "1 µM", "measurement": "remaining activity", "result": "97%"}
{"SMILES": "c1ccc(CNc2nc(N3CCOc4ccccc43)nc3c2CCCC3)cc1", "effect on": "target engagement in cells", "mode": "inhibitor", "method": "chemoproteomics", "concentration": "20 mM", "measurement": "inhibition", "result": "10.8%"}
{"SMILES": "CN(C)c1ncnc(-c2ccc3nc(Nc4cc(CN5CCN(C(=O)CC(F)(F)F)CC5)ccn4)[nH]c3c2)c1Cl", "effect on": "cell-free assay", "method": "competition with immobilised ligand", "concentration": "1 µM", "measurement": "remaining binding", "result": "69%"}
{"SMILES": "O=C1Nc2ccc(Cl)cc2C1=Cc1cc(Cl)c(O)c(Cl)c1", "effect on": "cell-free assay", "concentration": "0.5 µM", "measurement": "remaining signal", "result": "97%"}
{"SMILES": "O=C(NCc1ncc(C(F)(F)F)cc1Cl)c1ccc2c(c1)C1(CCS(=O)(=O)CC1)[C@H](C1CC1)N2S(=O)(=O)c1ccc(F)cc1", "effect on": "cell-free assay", "method": "competition with immobilised ligand", "concentration": "1 µM", "measurement": "remaining binding", "result": "77%"}
{"SMILES": "O=C(Nc1cnn(-c2csc(C(=O)NC3COC3)c2)c1)Nc1c(F)cccc1Cl", "effect on": "enzyme activity", "mode": "inhibitor", "concentration": "5 µM", "measurement": "remaining activity", "result": "108%"}
{"SMILES": "CSc1nc(C)c(-c2ccnc(Nc3ccc(N4CCOCC4)cc3)c2)[nH]1", "effect on": "enzyme activity", "mode": "inhibitor", "concentration": "10 µM", "measurement": "inhibition", "result": "48.8%"}
{"SMILES": "O=C(Nc1nccs1)C(c1cc(F)ccc1O)N1Cc2ccccc2C1=O (stereo not drawn)", "effect on": "enzyme activity", "mode": "inhibitor", "concentration": "1 µM", "measurement": "inhibition", "result": "16%"}
{"SMILES": "CC(C)(O)[C@H]1CC[C@H](Nc2ccc3ncc(-c4cccc(C(F)(F)F)c4)n3n2)CC1", "effect on": "enzyme activity", "mode": "inhibitor", "concentration": "1 µM", "measurement": "remaining activity", "result": "83.6%"}
{"SMILES": "CCN(CC)c1ccc(C2=NNC(=O)CC2C)cc1[N+](=O)[O-] (stereo not drawn)", "effect on": "enzyme activity", "mode": "inhibitor", "concentration": "10 µM", "measurement": "remaining activity", "result": "109%"}
{"SMILES": "CN(C)C(=O)Cn1cc(-c2nc(C3(c4ccc(-c5cnc(N)nc5)cc4)CC3)no2)cn1", "effect on": "cell-free assay", "method": "competition with immobilised ligand", "concentration": "1 µM", "measurement": "remaining binding", "result": "100%"}
{"SMILES": "Nc1ncnc2occ(-c3ccc(NC(=O)Nc4cc(C(F)(F)F)ccc4F)cc3)c12", "effect on": "enzyme activity", "mode": "inhibitor", "concentration": "20 µM", "measurement": "remaining activity", "result": "0%"}
{"SMILES": "C[C@H](NC(=O)c1cnc2n1[C@](C)(Cc1ccc(C#N)cc1)C(=O)N2c1cc(Cl)c(F)c(Cl)c1)C(=O)NC1(c2ccccn2)CC1", "effect on": "cell-free assay", "method": "competition with immobilised ligand", "concentration": "1 µM", "measurement": "remaining binding", "result": "100%"}
{"SMILES": "CNC(=O)c1cc(Oc2ccc(NC(=O)Nc3ccc(Cl)c(C(F)(F)F)c3)cc2)ccn1", "effect on": "enzyme activity", "mode": "inhibitor", "concentration": "10 µM", "measurement": "inhibition", "result": "-35%"}
{"SMILES": "CNCc1ccc(-c2cc(-c3nc(-c4ccc(S(=O)(=O)C(C)C)cc4)cnc3N)on2)cc1", "effect on": "enzyme activity", "mode": "inhibitor", "concentration": "0.4 µM", "measurement": "inhibition", "result": "17%"}
